Measured values as given in ChEMBL document CHEMBL4808210, “Mapping Chromone-3-Phenylcarboxamide Pharmacophore: Quid Est Veritas?” (J Med Chem, 2021).
Active and inactive are the calls of the source. No cut-off for these calls is given here.

Key:
[1] = biological target: T1, Amine oxidase [flavin-containing] B (Homo sapiens, UniProt P27338); experiment: (§1) Inhibition of recombinant human MAO-B expressed in baculovirus infected BTI-TN- 5B1-4 insect cells at 10 uM using kynuramine as substrate preincubated for 10 mins in presence of substrate followed by enzyme addition and measured every minute for 30 mins by spectrophotometry analysis relative to control; details: BTI-TN-5B1-4, human, 0.5 h, time 40 min
T1 sequence (P27338 whole entry): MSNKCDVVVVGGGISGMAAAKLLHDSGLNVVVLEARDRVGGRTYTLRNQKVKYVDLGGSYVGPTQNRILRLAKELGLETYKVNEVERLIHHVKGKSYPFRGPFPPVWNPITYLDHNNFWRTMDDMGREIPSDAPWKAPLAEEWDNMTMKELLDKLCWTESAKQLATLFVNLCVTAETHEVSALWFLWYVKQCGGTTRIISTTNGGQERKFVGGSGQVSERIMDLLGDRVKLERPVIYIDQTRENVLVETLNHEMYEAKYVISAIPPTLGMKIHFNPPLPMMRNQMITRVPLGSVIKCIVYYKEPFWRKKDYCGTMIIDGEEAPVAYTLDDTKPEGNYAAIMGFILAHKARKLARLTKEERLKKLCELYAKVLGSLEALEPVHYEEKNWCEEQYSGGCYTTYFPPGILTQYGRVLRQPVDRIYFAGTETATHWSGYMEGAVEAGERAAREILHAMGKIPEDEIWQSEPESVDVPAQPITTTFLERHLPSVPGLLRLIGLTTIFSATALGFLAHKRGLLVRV
Outline: (§2)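 Recombinant hMAO-A and hMAO-B were assayed with kynuramine as substrate. Percent inhibition was taken at 10 μM, the highest concentration tested. Where the hMAO-A IC₅₀ was not reached, it was taken as 10 μM.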

MAO-A = biological target: T2, MAO-A (Homo sapiens, UniProt P21397); experiment: as §1, with “MAO-A” for “MAO-B”; details: probe kynuramine, time 40 min; outline: as §2
T2 sequence (P21397 whole entry): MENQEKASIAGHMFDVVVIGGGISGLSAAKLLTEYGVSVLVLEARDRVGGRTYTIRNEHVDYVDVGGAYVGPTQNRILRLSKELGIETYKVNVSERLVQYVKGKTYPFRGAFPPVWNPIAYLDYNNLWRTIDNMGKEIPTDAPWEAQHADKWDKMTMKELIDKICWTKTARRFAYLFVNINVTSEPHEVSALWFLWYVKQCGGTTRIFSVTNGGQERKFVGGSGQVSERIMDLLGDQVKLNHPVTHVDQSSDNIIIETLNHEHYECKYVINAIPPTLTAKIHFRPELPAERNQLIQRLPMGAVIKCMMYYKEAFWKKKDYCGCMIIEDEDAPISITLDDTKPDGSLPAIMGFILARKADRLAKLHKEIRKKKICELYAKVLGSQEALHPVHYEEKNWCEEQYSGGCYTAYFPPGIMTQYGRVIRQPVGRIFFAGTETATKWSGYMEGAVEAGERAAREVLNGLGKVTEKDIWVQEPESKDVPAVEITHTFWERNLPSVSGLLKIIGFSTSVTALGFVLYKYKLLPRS

[2] = Solubility of the compound in phosphate buffer at > 10 uM; type: physicochemical
Caco-2 [3] = experiment: Cytotoxicity against human Caco-2 cells assessed as effect on cell viability at 1 to 10 uM measured after 24 hrs by MTT assay; type: cell-based; details: caco-2, 24 h, dose 1-10 µM
Outline: (§3)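 Caco-2 cells, and SH-SY5Y cells first differentiated toward a dopaminergic-like phenotype, were treated for 24 h with compounds at 1 and 10 μM. Metabolic activity was read as MTT reduction to formazan, relative to untreated cells. Mean ± SEM of at least three independent experiments, each in triplicate.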

Homo sapiens = organism: Homo sapiens; experiment: Selectivity index, ratio of IC50 for recombinant human MAO-A expressed in baculovirus infected BTI-TN- 5B1-4 insect cells to IC50 for recombinant human MAO-B expressed in baculovirus infected BTI-TN- 5B1-4 insect cells using kynuramine as substrate preincubated for 10 mins in presence of substrate followed by enzyme addition and measured every minute for 30 mins by spectrophotometry analysis; outline: as §2
[4] = biological target: T3, Amine oxidase [flavin-containing] A (Homo sapiens, UniProt P21397); experiment: Inhibition of recombinant human MAO-A expressed in baculovirus infected BTI-TN- 5B1-4 insect cells using kynuramine as substrate preincubated for 10 mins in presence of substrate followed by enzyme addition and measured every minute for 30 mins by spectrophotometry analysis; outline: as §2
T3 sequence (P21397 whole entry): T2 sequence (P21397 whole entry)

SH-SY5Y [5] = experiment: Cytotoxicity against human SH-SY5Y cells assessed as effect on NR uptake at 1 to 10 uM measured after 24 hrs by neutral red uptake assay; type: cell-based; details: dose 1-10 µM
Outline: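 Differentiated SH-SY5Y cells were exposed to compounds at 1 and 10 μM for 24 h. Lysosomal activity was read as neutral red dye uptake and compared with untreated cells. Mean ± SEM of at least three independent experiments run in triplicate.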

[6] = biological target: T1, Amine oxidase [flavin-containing] B; experiment: Inhibition of recombinant human MAO-B expressed in baculovirus infected BTI-TN- 5B1-4 insect cells using kynuramine as substrate preincubated for 10 mins in presence of substrate followed by enzyme addition and measured every minute for 30 mins by spectrophotometry analysis; type: cell-based
MCF7 [7] = experiment: Cytotoxicity against human MCF7 cells at 10 uM incubated for 24 to 48 hrs by Celltiter-Glo assay relative to control; type: cell-based; details: mcf7, 10 µM, time 24-48 hrs
Outline: (§4)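 Cells (HEK-293, HUVEC, MCF-7) exposed to test compounds at 10 μM for 24 h; cytotoxicity read in triplicate with a luminescence kit measuring intracellular ATP levels.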

[8] = biological target: ATP-dependent translocase ABCB1 (Homo sapiens, UniProt P08183); experiment: Modulation of P-gp-mediated Rhodamine-123 efflux in human Caco-2 cells assessed as Rhodamine-123 accumulation at 10 uM pretreated for 30 mins in presence or absence of Zos followed by Rho-123 addition and measured after 90 mins by fluorescence spectroscopy; type: cell-based; details: caco-2, 2 h, time 120 min
Sequence of ATP-dependent translocase ABCB1 (P08183 whole entry): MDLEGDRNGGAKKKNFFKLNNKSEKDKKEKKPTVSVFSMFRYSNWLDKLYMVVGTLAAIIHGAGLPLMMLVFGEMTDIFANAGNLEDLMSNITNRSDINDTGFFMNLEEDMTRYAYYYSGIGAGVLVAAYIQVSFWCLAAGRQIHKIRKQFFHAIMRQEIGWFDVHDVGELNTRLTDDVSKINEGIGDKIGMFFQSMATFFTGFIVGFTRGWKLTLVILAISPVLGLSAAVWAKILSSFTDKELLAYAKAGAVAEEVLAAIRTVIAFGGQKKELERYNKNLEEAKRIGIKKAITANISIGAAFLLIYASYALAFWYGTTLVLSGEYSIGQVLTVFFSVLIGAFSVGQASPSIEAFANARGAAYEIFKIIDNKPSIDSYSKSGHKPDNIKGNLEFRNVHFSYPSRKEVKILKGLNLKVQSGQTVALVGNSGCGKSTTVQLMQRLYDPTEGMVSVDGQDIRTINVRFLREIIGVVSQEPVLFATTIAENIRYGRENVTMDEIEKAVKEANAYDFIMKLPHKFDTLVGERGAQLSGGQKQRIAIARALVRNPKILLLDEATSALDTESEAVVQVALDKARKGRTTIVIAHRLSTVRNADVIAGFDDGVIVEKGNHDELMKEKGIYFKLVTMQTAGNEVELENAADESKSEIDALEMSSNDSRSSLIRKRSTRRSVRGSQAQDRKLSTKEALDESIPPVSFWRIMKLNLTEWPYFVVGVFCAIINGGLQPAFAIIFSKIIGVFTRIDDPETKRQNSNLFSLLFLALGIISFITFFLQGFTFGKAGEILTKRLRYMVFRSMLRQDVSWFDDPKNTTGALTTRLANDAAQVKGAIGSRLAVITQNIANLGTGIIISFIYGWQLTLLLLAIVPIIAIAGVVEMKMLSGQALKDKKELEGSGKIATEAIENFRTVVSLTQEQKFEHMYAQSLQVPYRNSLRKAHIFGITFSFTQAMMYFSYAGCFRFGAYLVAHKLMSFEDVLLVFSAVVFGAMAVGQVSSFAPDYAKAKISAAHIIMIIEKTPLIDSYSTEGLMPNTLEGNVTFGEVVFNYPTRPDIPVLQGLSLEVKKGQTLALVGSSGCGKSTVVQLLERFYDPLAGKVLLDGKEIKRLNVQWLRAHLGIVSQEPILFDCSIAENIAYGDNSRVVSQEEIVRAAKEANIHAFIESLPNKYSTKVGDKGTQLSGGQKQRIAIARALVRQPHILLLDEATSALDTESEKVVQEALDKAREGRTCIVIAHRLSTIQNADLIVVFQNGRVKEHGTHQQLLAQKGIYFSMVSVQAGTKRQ
Outline: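 Caco-2 cells were exposed to compounds at 10 μM during incubation with the P-gp substrate rhodamine 123 (5 μM). Zosuquidar served as the specific P-gp inhibitor. Cellular rhodamine 123 was read by fluorescence spectroscopy. Mean ± SEM of at least three independent experiments in triplicate.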

hERG = hERG (Homo sapiens, UniProt Q12809); experiment: Inhibition of human ERG at 10 uM incubated for 2 hrs by fluorescence polarization assay relative to control
Sequence of hERG (Q12809 whole entry): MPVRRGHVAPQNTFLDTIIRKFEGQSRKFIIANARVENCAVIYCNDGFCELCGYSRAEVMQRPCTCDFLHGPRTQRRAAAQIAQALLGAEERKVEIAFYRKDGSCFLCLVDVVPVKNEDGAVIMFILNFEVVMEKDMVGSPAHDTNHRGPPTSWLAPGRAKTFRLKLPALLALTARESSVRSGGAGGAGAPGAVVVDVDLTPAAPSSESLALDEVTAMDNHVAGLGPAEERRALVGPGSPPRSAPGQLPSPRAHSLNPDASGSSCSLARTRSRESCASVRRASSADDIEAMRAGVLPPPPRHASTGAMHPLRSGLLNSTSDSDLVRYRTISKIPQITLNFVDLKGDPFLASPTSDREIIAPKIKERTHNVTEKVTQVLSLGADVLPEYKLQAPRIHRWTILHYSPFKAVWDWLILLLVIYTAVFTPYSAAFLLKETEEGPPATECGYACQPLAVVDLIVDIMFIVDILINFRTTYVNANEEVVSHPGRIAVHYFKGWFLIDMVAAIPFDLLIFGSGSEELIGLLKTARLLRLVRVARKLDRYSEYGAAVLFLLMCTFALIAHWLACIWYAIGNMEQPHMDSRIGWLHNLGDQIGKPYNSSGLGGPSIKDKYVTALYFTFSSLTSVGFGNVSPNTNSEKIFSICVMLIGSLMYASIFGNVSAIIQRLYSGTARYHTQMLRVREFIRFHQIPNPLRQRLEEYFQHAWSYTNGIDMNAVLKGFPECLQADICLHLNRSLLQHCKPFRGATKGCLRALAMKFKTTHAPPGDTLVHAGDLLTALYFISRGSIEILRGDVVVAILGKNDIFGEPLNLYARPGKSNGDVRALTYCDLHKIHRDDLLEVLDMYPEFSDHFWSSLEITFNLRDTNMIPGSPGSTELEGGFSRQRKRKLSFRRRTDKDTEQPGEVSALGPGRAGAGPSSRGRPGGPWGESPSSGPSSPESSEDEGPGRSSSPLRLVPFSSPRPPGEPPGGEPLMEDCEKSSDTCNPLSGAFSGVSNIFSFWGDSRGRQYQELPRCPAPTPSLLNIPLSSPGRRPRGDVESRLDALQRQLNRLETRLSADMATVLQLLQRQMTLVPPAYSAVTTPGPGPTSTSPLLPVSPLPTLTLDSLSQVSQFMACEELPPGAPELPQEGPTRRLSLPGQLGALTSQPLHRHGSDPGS
Outline: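 hERG binding was measured by fluorescence polarization, using a homogenized membrane preparation containing hERG plus a fluorescent tracer. A drop in FP signal from tracer displacement was read as inhibition. Compounds were tested at 10 μM.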

HEK293 [9] = experiment: Cytotoxicity against HEK293 cells at 10 uM incubated for 24 to 48 hrs by Celltiter-Glo assay relative to control; type: cell-based; details: human, hek293, 10 µM, time 24-48 hrs; outline: as §4
HEK293 [10] = experiment: Cytotoxicity against HEK293 cells incubated for 24 to 48 hrs by Celltiter-Glo assay; type: cell-based, Homo sapiens
SH-SY5Y [11] = experiment: Protection against iron(III)-induced damage in human SH-SY5Y cells assessed as increase in lysosomal activity at 1 to 10 uM pretreated for 30 mins followed by iron(III) treatment at 1500 uM after 24 hrs by NR uptake assay; type: functional, cell-based; details: dose 1-10 µM, time 24.5 hrs
Outline: (§5)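 Differentiated SH-SY5Y cells were pretreated with compounds at 1 or 10 μM for 30 min, then exposed to iron(III) at 1000 or 1500 μM for 24 h. Viability was read by neutral red uptake. Mean ± SD of three independent experiments, two-way ANOVA.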

HUVEC [12] = experiment: Cytotoxicity against HUVEC cells incubated for 24 to 48 hrs by Celltiter-Glo assay; type: cell-based, Homo sapiens
SH-SY5Y [13] = experiment: Cytotoxicity against human SH-SY5Y cells assessed as reduction in cell viability at 10 uM measured after 24 hrs by MTT assay relative to control; type: cell-based; outline: as §3
MCF7 [14] = experiment: Cytotoxicity against human MCF7 cells incubated for 24 to 48 hrs by Celltiter-Glo assay; type: cell-based
HUVEC [15] = experiment: Cytotoxicity against HUVEC cells at 10 uM incubated for 24 to 48 hrs by Celltiter-Glo assay relative to control; type: cell-based; details: human, time 24-48 hrs; outline: as §4
SH-SY5Y [16] = experiment: Protection against iron(III)-induced damage in human SH-SY5Y cells assessed as increase in lysosomal activity at 1 to 10 uM pretreated for 30 mins followed by iron(III) treatment at 1000 uM after 24 hrs by NR uptake assay; type: functional, cell-based; details: dose 1-10 µM, time 24.5 hrs; outline: as §5
[17] = biological target: T1, Amine oxidase [flavin-containing] B; experiment: Time dependent inhibition of recombinant human MAO-B expressed in baculovirus infected BTI-TN- 5B1-4 insect cells assessed as increase in enzyme activity at IC80 measured after 120 mins; details: bti-tn-5b1-4, 2 h
Caco-2 [18] = experiment: Cytotoxicity against human Caco-2 cells assessed as reduction in cell viability at 10 uM measured after 24 hrs by MTT assay relative to control; type: cell-based; details: caco-2, 24 h; outline: as §3
SH-SY5Y [19] = experiment: Cytotoxicity against human SH-SY5Y cells assessed as reduction in cell viability at 1 uM measured after 24 hrs by MTT assay relative to control; type: cell-based; outline: as §3

Cc1ccc(NC(=O)c2cc3ccccc3[nH]c2=O)cc1C
inhibition at 10 µM [1]: 8.1% | inhibition at 0.5 h, 10 µM (MAO-A): 1.32%

O=C(Nc1cccc(Cl)c1)c1cc2ccccc2[nH]c1=O
inhibition at 10 µM [1]: 8.9% | inhibition at 0.5 h, 10 µM (MAO-A): 2.65%

COc1ccc(NC(=O)c2cc3ccccc3oc2=O)cc1OC
solubility [2]: Insoluble

O=C(Nc1ccc(Cl)c(Cl)c1)c1cc2ccccc2[nH]c1=O
solubility [2]: Insoluble

Cc1ccc(NC(=O)C2=Cc3ccccc3OC2)cc1C
Activity (Caco-2 [3]): Non-Toxic | Ratio IC50 (Homo sapiens): 300 | IC50 [4]: 13.7 µM | Activity (SH-SY5Y [5]): Non-Toxic | IC50 [6]: 0.0457 µM

Cc1ccc(NC(=O)c2csc3ccccc3c2=O)cc1C
Activity (Caco-2 [3]): Non-Toxic | Ratio IC50 (Homo sapiens): > 2990 | inhibition at 0.5 h, 10 µM (MAO-A): 0.2% | Activity (SH-SY5Y [5]): Non-Toxic | IC50 [6]: 0.00335 µM

O=C(Nc1cccc(Cl)c1)c1coc2ccccc2c1=O
Activity (MCF7 [7]): < 10% | Activity (Caco-2 [3]): Non-Toxic | Activity [8]: Not Active | inhibition at 2 h, 10 µM (hERG): < 10% | Activity (HEK293 [9]): < 10% | IC50 (HEK293 [10]): Not Active | Activity (SH-SY5Y [11]): inactive | IC50 (HUVEC [12]; huvec): Not Active | Activity (SH-SY5Y [13]): < 85% | IC50 (MCF7 [14]): Not Active | Activity (HUVEC [15]): < 10% | Activity (SH-SY5Y [16]): inactive | Activity (SH-SY5Y [5]): Non-Toxic

C[C@H](NCc1ccc(OCc2cccc(F)c2)cc1)C(N)=O [SAFINAMIDE]
inhibition at 0.5 h, 10 µM (MAO-A): 30.5% | TDI [17]: Active

O=C(Nc1ccc(Cl)c(Cl)c1)C1=Cc2ccccc2OC1
Activity (MCF7 [7]): < 10% | Activity (Caco-2 [3]): Non-Toxic | Activity [8]: Not Active | inhibition at 2 h, 10 µM (hERG): < 10% | Activity (HEK293 [9]): < 10% | IC50 (HEK293 [10]): Not Active | Activity (SH-SY5Y [11]): inactive | IC50 (HUVEC [12]; Homo sapiens, HUVEC, read-out: IC50): 8.4 µM | Ratio IC50 (Homo sapiens): 1300 | IC50 [4]: 4.13 µM | IC50 (MCF7 [14]): Not Active | Activity (HUVEC [15]): 64.4% | Activity (SH-SY5Y [16]): inactive | Activity (SH-SY5Y [5]): Non-Toxic | IC50 [6]: 0.00316 µM

O=C(Nc1cccc(Cl)c1)c1cc2ccccc2oc1=O
Activity (Caco-2 [18]): 93.5% | Activity (SH-SY5Y [19]): 79.5% | Ratio IC50 (Homo sapiens): > 985 | Activity (SH-SY5Y [13]): 71.8% | inhibition at 0.5 h, 10 µM (MAO-A): 13.5% | Activity (SH-SY5Y [5]): Non-Toxic | IC50 [6]: 0.0102 µM

Cc1ccc(NC(=O)c2cc3ccccc3oc2=O)cc1C
Activity (Caco-2 [3]): Non-Toxic | Activity (SH-SY5Y [13]): < 85% | inhibition at 0.5 h, 10 µM (MAO-A): 26.8% | Activity (SH-SY5Y [5]): Non-Toxic
